Each block holds one molecule with its values, some of them ahead of it.
Experiments:
Rattus norvegicus [1] = assay: In vivo tissue biodistribution behavior of high specific activity was determined in rat bone at 30 min postinjection of radiolabeled compound; type: ADME, organism-based, Bone element; settings: 0.5 h
Method in brief: (§1)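 Female Sprague-Dawley rats (200-250 g) under light ether anesthesia received 50-100 µCi of the 18F-labelled ligand (>1000 Ci/mmol) in 0.2 mL buffered saline into the femoral vein. Food and water were free until decapitation. Blood was drawn by cardiac puncture and the femur and brain regions were taken. Tissues were weighed and gamma counted. Values are %ID/g, mean ± SD of 4-5 rats.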

Rattus norvegicus [2] = assay: In vivo tissue biodistribution behavior of high specific activity was determined in rat cerebellum at 30 min postinjection of radiolabeled compound; type: ADME, organism-based; settings: 0.5 h; method in brief: as §1
Rattus norvegicus [3] = assay: In vivo tissue biodistribution behavior of high specific activity was determined in rat whole brain at 30 min postinjection of radiolabeled compound; type: ADME, organism-based; settings: 0.5 h; method in brief: as §1
Rattus norvegicus [4] = assay: In vivo tissue biodistribution behavior of high specific activity was determined in rat whole brain at 5 min postinjection of radiolabeled compound; type: ADME, organism-based; method in brief: as §1
Rattus norvegicus [5] = assay: In vivo tissue biodistribution behavior of high specific activity was determined in rat blood at 30 min postinjection of radiolabeled compound; type: ADME, organism-based; settings: 0.5 h; method in brief: as §1
Rattus norvegicus [6] = assay: In vivo tissue biodistribution behavior of high specific activity was determined in rat bone at 5 min postinjection of radiolabeled compound; type: ADME, organism-based, Bone element; method in brief: as §1
Rattus norvegicus [7] = assay: In vivo tissue biodistribution behavior of high specific activity was determined in rat cerebellum at 5 min postinjection of radiolabeled compound; type: ADME, organism-based; method in brief: as §1
Rattus norvegicus [8] = assay: In vivo tissue biodistribution behavior of high specific activity was determined in rat striatum at 5 min postinjection of radiolabeled compound; type: ADME, organism-based; method in brief: as §1
Rattus norvegicus [9] = assay: In vivo tissue biodistribution behavior of high specific activity was determined in rat striatum at 30 min postinjection of radiolabeled compound; type: ADME, organism-based; settings: 0.5 h; method in brief: as §1
Rattus norvegicus [10] = assay: In vivo tissue biodistribution behavior of high specific activity was determined in rat blood at 5 min postinjection of radiolabeled compound; type: ADME, organism-based; method in brief: as §1
Rattus norvegicus [11] = assay: In vivo tissue biodistribution behavior of high specific activity was determined in rat bone at 60 min postinjection of radiolabeled compound; type: ADME, organism-based, Bone element; settings: 1 h; method in brief: as §1
Rattus norvegicus [12] = assay: In vivo tissue biodistribution behavior of high specific activity was determined in rat striatum at 60 min postinjection of radiolabeled compound; type: ADME, organism-based; settings: 1 h; method in brief: as §1
Rattus norvegicus [13] = assay: In vivo tissue biodistribution behavior of high specific activity was determined in rat blood at 60 min postinjection of radiolabeled compound; type: ADME, organism-based; settings: 1 h; method in brief: as §1
Rattus norvegicus [14] = assay: In vivo tissue biodistribution behavior of high specific activity was determined in rat whole brain at 60 min postinjection of radiolabeled compound; type: ADME, organism-based; settings: 1 h; method in brief: as §1
Rattus norvegicus [15] = assay: In vivo tissue biodistribution behavior of high specific activity was determined in rat cerebellum at 60 min postinjection of radiolabeled compound; type: ADME, organism-based; settings: 1 h; method in brief: as §1
[16] = Partition coefficient (logP); type: physicochemical; settings: octanol/water
Dopamine receptor = assay: In vitro inhibition of [3H]spiperone binding to Dopamine receptor D2 in Macaca nemestrina striatal membranes; design: species or system Striatum, Membrane
Method in brief: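 Caudate tissue from adult Macaca nemestrina brains, homogenized in ice-cold 50 mM potassium phosphate pH 7.4, washed twice by centrifugation at 30000g and stored at -70 °C. Assay used 25-50 µg protein in 50 mM Tris-HCl, 120 mM NaCl, 5 mM CaCl2, 1 mM MgCl2, pH 7.4, with 0.2 nM [3H]spiperone for 30 min at 37 °C. Bound ligand was collected by filtration and counted by scintillation. Nonspecific binding was defined with 1 µM cis-flupenthixol. Ki was taken from competitive displacement.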

[17] = In vivo tissue biodistribution behavior of high specific activity was determined in whole brain at 60 min postinjection of radiolabeled compound; type: ADME, organism-based; settings: 1 h; method in brief: as §1
[18] = Dissociation constant of the compound; value ranges from 0.81-1.2 nM; type: physicochemical

SMILES: CCCN1CCC[C@H]1CNC(=O)c1c(O)c(Cl)cc(Cl)c1OC
logP [16]: 1.75 | Ki (Dopamine receptor): 0.0173 µM

SMILES: COc1c(Cl)cc(Cl)c(O)c1C(=O)NC[C@H]1CCCN1CCC(C)F (stereo not given in full)
logP [16]: 1.5 | Ki (Dopamine receptor): 2.62 µM

SMILES: COc1c(Cl)cc(Cl)c(O)c1C(=O)NC[C@@H]1CCCN1CCF
logP [16]: 0.55 | Ki (Dopamine receptor): 0.159 µM

SMILES: COc1c(Cl)cc(Cl)c(O)c1C(=O)NC[C@@H]1CCCN1CCC(C)F (stereo not given in full)
logP [16]: 1.5 | Ki (Dopamine receptor): 2.61 µM

SMILES: COc1c(Cl)cc(Cl)c(O)c1C(=O)NC[C@@H]1CCCN1CCCCF
logP [16]: 1.6 | Ki (Dopamine receptor): 0.0885 µM

Now from value to molecule:

Tissue concentration (Rattus norvegicus [1]): 0.23 % injected dose g-1 | Tissue concentration (Rattus norvegicus [2]): 0.05 % injected dose g-1 | Tissue concentration (Rattus norvegicus [3]): 0.06 % injected dose g-1 | Tissue concentration (Rattus norvegicus [4]): 0.52 % injected dose g-1 | Tissue concentration (Rattus norvegicus [5]): 0.07 % injected dose g-1 | Tissue concentration (Rattus norvegicus [6]): 0.2 % injected dose g-1 | Tissue concentration (Rattus norvegicus [7]): 0.42 % injected dose g-1 | Tissue concentration (Rattus norvegicus [8]): 0.62 % injected dose g-1 | Tissue concentration (Rattus norvegicus [9]): 0.09 % injected dose g-1 | Tissue concentration (Rattus norvegicus [10]): 0.16 % injected dose g-1
SMILES: COc1c(Cl)cc(Cl)c(O)c1C(=O)NC[C@@H]1CCCN1CC[18F]

Tissue concentration (Rattus norvegicus [11]): 0.39 % injected dose g-1 | Tissue concentration (Rattus norvegicus [1]): 0.24 % injected dose g-1 | Tissue concentration (Rattus norvegicus [12]): 0.09 % injected dose g-1 | Tissue concentration (Rattus norvegicus [13]): 0.06 % injected dose g-1 | Tissue concentration (Rattus norvegicus [2]): 0.08 % injected dose g-1 | Tissue concentration (Rattus norvegicus [3]): 0.1 % injected dose g-1 | Tissue concentration (Rattus norvegicus [4]): 0.71 % injected dose g-1 | Tissue concentration (Rattus norvegicus [5]): 0.09 % injected dose g-1 | Tissue concentration (Rattus norvegicus [6]): 0.22 % injected dose g-1 | Tissue concentration (Rattus norvegicus [7]): 0.58 % injected dose g-1 | Tissue concentration (Rattus norvegicus [8]): 0.87 % injected dose g-1 | Tissue concentration (Rattus norvegicus [9]): 0.12 % injected dose g-1 | Tissue concentration (Rattus norvegicus [14]): 0.06 % injected dose g-1 | Tissue concentration (Rattus norvegicus [15]): 0.05 % injected dose g-1 | Tissue concentration (Rattus norvegicus [10]): 0.21 % injected dose g-1
SMILES: COc1c(Cl)cc(Cl)c(O)c1C(=O)NC[C@@H]1CCCN1CCCC[18F]

logP [16]: 2.28 | Ki (Dopamine receptor): 0.0411 µM
SMILES: CCCCN1CCC[C@H]1CNC(=O)c1c(O)c(Cl)cc(Cl)c1OC

logP [16]: 1.07 | Ki (Dopamine receptor): 0.13 µM
SMILES: COc1c(Cl)cc(Cl)c(O)c1C(=O)NC[C@@H]1CCCN1CCCF

Tissue concentration (Rattus norvegicus [11]): 0.54 % injected dose g-1 | Tissue concentration (Rattus norvegicus [1]): 0.34 % injected dose g-1 | Tissue concentration (Rattus norvegicus [12]): 0.07 % injected dose g-1 | Tissue concentration (Rattus norvegicus [13]): 0.05 % injected dose g-1 | Tissue concentration (Rattus norvegicus [2]): 0.09 % injected dose g-1 | Tissue concentration (Rattus norvegicus [3]): 0.11 % injected dose g-1 | Tissue concentration (Rattus norvegicus [4]): 1.16 % injected dose g-1 | Tissue concentration (Rattus norvegicus [5]): 0.1 % injected dose g-1 | Tissue concentration (Rattus norvegicus [6]): 0.28 % injected dose g-1 | Tissue concentration (Rattus norvegicus [7]): 0.98 % injected dose g-1 | Tissue concentration (Rattus norvegicus [8]): 1.5 % injected dose g-1 | Tissue concentration (Rattus norvegicus [9]): 0.13 % injected dose g-1 | Tissue concentration [17]: 0.04 % injected dose g-1 | Tissue concentration (Rattus norvegicus [15]): 0.03 % injected dose g-1 | Tissue concentration (Rattus norvegicus [10]): 0.26 % injected dose g-1
SMILES: COc1c(Cl)cc(Cl)c(O)c1C(=O)NC[C@@H]1CCCN1CCC[18F]

Kd [18]: 0.00081 µM
SMILES: CCN1CCC[C@H]1CNC(=O)c1c(O)c(Cl)cc(Cl)c1OC [RACLOPRIDE]

Source: ChEMBL document CHEMBL1124901 (J Med Chem, 1990)
